Results taken from ChEMBL document CHEMBL4715736, “Identification of anticancer agents based on the thieno[2,3-b]pyridine and 1H-pyrazole molecular scaffolds” (2016).

Key:
Assay type in all cases: functional
Settings in all cases: read-out: Activity
[1] = system: PC-3; test: Growth inhibition of human PC-3 cells assessed as cell growth at 10 uM incubated for 48 hrs by sulforhodamine B assay relative to control
In short: (§1)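 Run by the NCI Developmental Therapeutics Program as part of its 60-line human tumour panel. Each compound tested at a single 10 µM dose. Growth expressed as % relative to untreated control cells (100%).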

[2] = system: Hs-578T; test: Growth inhibition of human Hs-578T cells assessed as cell growth at 10 uM incubated for 48 hrs by sulforhodamine B assay relative to control
In short: (§2)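 Submitted to the NCI Developmental Therapeutics Program for the NCI60 human tumour cell line panel. First screen at a single 10 µM concentration. Read-out is growth relative to untreated control cells set at 100%.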

[3] = system: SF-268; test: Growth inhibition of human SF-268 cells assessed as cell growth at 10 uM incubated for 48 hrs by sulforhodamine B assay relative to control; in short: as §1
[4] = system: SN12C; test: Growth inhibition of human SN12C cells assessed as cell growth at 10 uM incubated for 48 hrs by sulforhodamine B assay relative to control; in short: as §1
[5] = system: OVCAR-8; test: Growth inhibition of human OVCAR-8 cells assessed as cell growth at 10 uM incubated for 48 hrs by sulforhodamine B assay relative to control; in short: as §1
[6] = system: NCI/ADR-RES; test: Growth inhibition of human NCI/ADR-RES cells assessed as cell growth at 10 uM incubated for 48 hrs by sulforhodamine B assay relative to control; in short: as §2
[7] = system: NCI-H226; test: Growth inhibition of human NCI-H226 cells assessed as cell growth at 10 uM incubated for 48 hrs by sulforhodamine B assay relative to control; in short: as §2
[8] = system: CCRF-CEM; test: Growth inhibition of human CCRF-CEM cells assessed as cell growth at 10 uM incubated for 48 hrs by sulforhodamine B assay relative to control
In short: (§3)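 NCI Developmental Therapeutics Program NCI60 panel. Compounds that were active in the 10 µM one-dose screen went on to dose–response testing. Growth at each concentration is expressed relative to untreated control (100%). GI50 (concentration giving 50% of maximal inhibition of proliferation) and TGI (concentration giving total growth inhibition) were derived from the curves.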

[9] = system: IGROV-1; test: Growth inhibition of human IGROV-1 cells assessed as cell growth at 10 uM incubated for 48 hrs by sulforhodamine B assay relative to control; in short: as §2
[10] = system: RPMI-8226; test: Growth inhibition of human RPMI-8226 cells assessed as cell growth at 10 uM incubated for 48 hrs by sulforhodamine B assay relative to control; in short: as §1
[11] = system: A498; test: Growth inhibition of human A498 cells assessed as cell growth at 10 uM incubated for 48 hrs by sulforhodamine B assay relative to control; in short: as §3
[12] = system: MDA-MB-231; test: Growth inhibition of human MDA-MB-231 cells assessed as cell growth at 10 uM incubated for 48 hrs by sulforhodamine B assay relative to control; in short: as §2
[13] = system: NCI-H322M; test: Growth inhibition of human NCI-H322M cells assessed as cell growth at 10 uM incubated for 48 hrs by sulforhodamine B assay relative to control; in short: as §2
[14] = system: SF-539; test: Growth inhibition of human SF-539 cells assessed as cell growth at 10 uM incubated for 48 hrs by sulforhodamine B assay relative to control; in short: as §1
[15] = system: NCI-H460; test: Growth inhibition of human NCI-H460 cells assessed as cell growth at 10 uM incubated for 48 hrs by sulforhodamine B assay relative to control; in short: as §2
[16] = system: K562; test: Growth inhibition of human K562 cells assessed as cell growth at 10 uM incubated for 48 hrs by sulforhodamine B assay relative to control; in short: as §2
[17] = system: SK-MEL-5; test: Growth inhibition of human SK-MEL-5 cells assessed as cell growth at 10 uM incubated for 48 hrs by sulforhodamine B assay relative to control; in short: as §1
[18] = system: MDA-MB-435; test: Growth inhibition of human MDA-MB-435 cells assessed as cell growth at 10 uM incubated for 48 hrs by sulforhodamine B assay relative to control; in short: as §2
[19] = system: SNB-19; test: Growth inhibition of human SNB-19 cells assessed as cell growth at 10 uM incubated for 48 hrs by sulforhodamine B assay relative to control; in short: as §1
[20] = system: UACC-257; test: Growth inhibition of human UACC-257 cells assessed as cell growth at 10 uM incubated for 48 hrs by sulforhodamine B assay relative to control; in short: as §1
[21] = system: RXF 393; test: Growth inhibition of human RXF 393 cells assessed as cell growth at 10 uM incubated for 48 hrs by sulforhodamine B assay relative to control; in short: as §1
[22] = system: SNB-75; test: Growth inhibition of human SNB-75 cells assessed as cell growth at 10 uM incubated for 48 hrs by sulforhodamine B assay relative to control; in short: as §1
[23] = system: LOX IMVI; test: Growth inhibition of human LOX IMVI cells assessed as cell growth at 10 uM incubated for 48 hrs by sulforhodamine B assay relative to control; in short: as §2
[24] = system: OVCAR-5; test: Growth inhibition of human OVCAR-5 cells assessed as cell growth at 10 uM incubated for 48 hrs by sulforhodamine B assay relative to control; in short: as §1
[25] = system: SW-620; test: Growth inhibition of human SW-620 cells assessed as cell growth at 10 uM incubated for 48 hrs by sulforhodamine B assay relative to control; in short: as §1
[26] = system: UACC-62; test: Growth inhibition of human UACC-62 cells assessed as cell growth at 10 uM incubated for 48 hrs by sulforhodamine B assay relative to control; in short: as §1
[27] = system: HOP-92; test: Growth inhibition of human HOP-92 cells assessed as cell growth at 10 uM incubated for 48 hrs by sulforhodamine B assay relative to control; in short: as §2
[28] = system: Malme-3M; test: Growth inhibition of human Malme-3M cells assessed as cell growth at 10 uM incubated for 48 hrs by sulforhodamine B assay relative to control; in short: as §2
[29] = system: OVCAR-3; test: Growth inhibition of human OVCAR-3 cells assessed as cell growth at 10 uM incubated for 48 hrs by sulforhodamine B assay relative to control; in short: as §1
[30] = system: UO-31; test: Growth inhibition of human UO-31 cells assessed as cell growth at 10 uM incubated for 48 hrs by sulforhodamine B assay relative to control; in short: as §1
[31] = system: HCT-15; test: Growth inhibition of human HCT-15 cells assessed as cell growth at 10 uM incubated for 48 hrs by sulforhodamine B assay relative to control; in short: as §2
[32] = system: MOLT-4; test: Growth inhibition of human MOLT-4 cells assessed as cell growth at 10 uM incubated for 48 hrs by sulforhodamine B assay relative to control; in short: as §2
[33] = system: OVCAR-4; test: Growth inhibition of human OVCAR-4 cells assessed as cell growth at 10 uM incubated for 48 hrs by sulforhodamine B assay relative to control; in short: as §1
[34] = system: MCF7; test: Growth inhibition of human MCF7 cells assessed as cell growth at 10 uM incubated for 48 hrs by sulforhodamine B assay relative to control; in short: as §2
[35] = system: T47D; test: Growth inhibition of human T47D cells assessed as cell growth at 10 uM incubated for 48 hrs by sulforhodamine B assay relative to control; in short: as §1
[36] = system: COLO 205; test: Growth inhibition of human COLO 205 cells assessed as cell growth at 10 uM incubated for 48 hrs by sulforhodamine B assay relative to control; in short: as §3

SMILES	growth at 10 µM [1] [%]	growth at 10 µM [2] [%]	growth at 10 µM [3] [%]	growth at 10 µM [4] [%]	growth at 10 µM [5] [%]	growth at 10 µM [6] [%]	growth at 10 µM [7] [%]	growth at 10 µM [8] [%]	growth at 10 µM [9] [%]	growth at 10 µM [10] [%]	growth at 10 µM [11] [%]	growth at 10 µM [12] [%]	growth at 10 µM [13] [%]	growth at 10 µM [14] [%]	growth at 10 µM [15] [%]	growth at 10 µM [16] [%]	growth at 10 µM [17] [%]	growth at 10 µM [18] [%]	growth at 10 µM [19] [%]	growth at 10 µM [20] [%]	other results
Nc1c(C(=O)Nc2ccccc2)sc2nc3c(cc12)CN(Cc1ccccc1)CC3	70	-11	38	66	59	56	31	84	74	72	-17	37	62	9	44	48	49	34	59	67	growth at 10 µM [21]: 12%; growth at 10 µM [22]: -54%; growth at 10 µM [23]: 51%; growth at 10 µM [24]: 70%; growth at 10 µM [25]: 63%; growth at 10 µM [26]: 57%; growth at 10 µM [27]: 13%; growth at 10 µM [28]: 23%; growth at 10 µM [29]: 52%; growth at 10 µM [30]: 41%; growth at 10 µM [31]: 66%; growth at 10 µM [32]: 81%; growth at 10 µM [33]: 11%; growth at 10 µM [34]: 53%; growth at 10 µM [35]: 58%; growth at 10 µM [36]: 66%
COc1ccc(-c2ccn(S(=O)(=O)c3ccc(C)cc3)n2)cc1	81.2	96	95.9	86.9	83.4	78.7	68.5	85.7	81.5	69	63.2	89.2	96.7	97	81	75.4	68.3	94.1	94.5	79.9	growth at 10 µM [21]: 86.3%; growth at 10 µM [22]: 92.5%; growth at 10 µM [23]: 84.2%; growth at 10 µM [24]: 112%; growth at 10 µM [25]: 90.2%; growth at 10 µM [26]: 70.9%; growth at 10 µM [27]: 79.9%; growth at 10 µM [28]: 88.4%; growth at 10 µM [29]: 89.3%; growth at 10 µM [30]: 75.9%; growth at 10 µM [31]: 84.2%; growth at 10 µM [32]: 95.2%; growth at 10 µM [33]: 62%; growth at 10 µM [34]: 88.3%; growth at 10 µM [35]: 48%; growth at 10 µM [36]: 112%
COc1cccc(NC(=O)c2sc3nc4c(cc3c2N)CN(Cc2ccccc2)CC4)c1	54	5	18	52	28	28	41	76	67	83	29	54	71	-18	24	16	35	3	35	44	growth at 10 µM [21]: 6%; growth at 10 µM [22]: -38%; growth at 10 µM [23]: 27%; growth at 10 µM [24]: 71%; growth at 10 µM [25]: 30%; growth at 10 µM [26]: 31%; growth at 10 µM [27]: 23%; growth at 10 µM [28]: 12%; growth at 10 µM [29]: 46%; growth at 10 µM [30]: 24%; growth at 10 µM [31]: 30%; growth at 10 µM [32]: 69%; growth at 10 µM [33]: 13%; growth at 10 µM [34]: 21%; growth at 10 µM [35]: 39%; growth at 10 µM [36]: 44%
Cc1cc(C)cc(S(=O)(=O)n2ccc(-c3ccc4c(c3)CCC(C)(C)O4)n2)c1	82.4	92.7	88.3	88	91	79	66.8	96.3	105	73.2	63	93.5	92	99.8	84.4	85.8	82.9	93.8	94.6	89.6	growth at 10 µM [21]: 77.3%; growth at 10 µM [22]: 87.2%; growth at 10 µM [23]: 95%; growth at 10 µM [24]: 116%; growth at 10 µM [25]: 88.3%; growth at 10 µM [26]: 73.9%; growth at 10 µM [27]: 78.1%; growth at 10 µM [28]: 82.9%; growth at 10 µM [29]: 87.8%; growth at 10 µM [30]: 75%; growth at 10 µM [31]: 82.3%; growth at 10 µM [32]: 91.4%; growth at 10 µM [33]: 67.3%; growth at 10 µM [34]: 81.5%; growth at 10 µM [35]: 58.2%; growth at 10 µM [36]: 103%
COc1ccc(-c2ccn(S(=O)(=O)c3ccc(OC)cc3)n2)cc1	65.8	93.6	95.6	92.4	89.2	88.4	70.9	71.3	91.6	58.7	50.2	96.2	98.3	87.3	75	57	79.9	88.4	96.8	86.2	growth at 10 µM [21]: 88.7%; growth at 10 µM [22]: 88.9%; growth at 10 µM [23]: 88.8%; growth at 10 µM [24]: 90.2%; growth at 10 µM [25]: 82.1%; growth at 10 µM [26]: 71.3%; growth at 10 µM [27]: 38.8%; growth at 10 µM [28]: 112%; growth at 10 µM [29]: 89.3%; growth at 10 µM [30]: 72%; growth at 10 µM [31]: 83%; growth at 10 µM [32]: 73.2%; growth at 10 µM [33]: 63%; growth at 10 µM [34]: 97.9%; growth at 10 µM [35]: 58.8%; growth at 10 µM [36]: 118%
